{"source": "paper PMC9398548", "about": "(European journal of pharmaceutical sciences : official …, 2020)", "key": {"[1]": {"tested_on": "K562 cells", "assay": "MTT cytotoxicity assay in K562 cells", "format": "cell-based", "details": "read-out: K562- IC50", "summary_of_the_method": "(§1)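 Cells were grown in suspension in RPMI 1640 with 10% FBS and penicillin/streptomycin/amphotericin B at 37 °C under 5% CO2. They were seeded at ~5×10^3 cells/well, kept overnight, then exposed to test compounds diluted in DMSO for 48 h. Cells were pelleted (300 g, 4 °C, 5 min) and washed twice in phosphate buffer. MTT (5 mg/ml stock) was added for 4 h at 37 °C, formazan dissolved in DMSO, and A570 read. Triplicate; IC50 given as mean±SD.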"}, "[2]": {"target": "HDAC1 (Homo sapiens, UniProt Q13547)", "sequence (Q13547 whole entry, species assumed)": "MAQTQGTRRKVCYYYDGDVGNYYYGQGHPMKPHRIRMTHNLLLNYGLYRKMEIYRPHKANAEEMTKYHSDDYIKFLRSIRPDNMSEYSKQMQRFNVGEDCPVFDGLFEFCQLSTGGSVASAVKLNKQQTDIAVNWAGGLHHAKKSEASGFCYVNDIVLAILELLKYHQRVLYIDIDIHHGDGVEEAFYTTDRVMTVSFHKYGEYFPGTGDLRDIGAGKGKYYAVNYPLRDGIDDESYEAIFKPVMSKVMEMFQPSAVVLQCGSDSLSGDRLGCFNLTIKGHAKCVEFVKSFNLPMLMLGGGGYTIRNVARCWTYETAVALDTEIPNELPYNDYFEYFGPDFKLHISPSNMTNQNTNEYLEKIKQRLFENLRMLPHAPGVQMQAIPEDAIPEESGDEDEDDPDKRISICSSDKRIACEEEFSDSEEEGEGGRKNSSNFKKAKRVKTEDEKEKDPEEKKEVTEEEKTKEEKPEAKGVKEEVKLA", "assay": "HDAC enzyme activity assay, HDAC1", "format": "biochemical"}, "[3]": {"target": "T1, HDAC6 (Homo sapiens, UniProt Q9UBN7)", "T1 sequence (Q9UBN7 1-1215)": "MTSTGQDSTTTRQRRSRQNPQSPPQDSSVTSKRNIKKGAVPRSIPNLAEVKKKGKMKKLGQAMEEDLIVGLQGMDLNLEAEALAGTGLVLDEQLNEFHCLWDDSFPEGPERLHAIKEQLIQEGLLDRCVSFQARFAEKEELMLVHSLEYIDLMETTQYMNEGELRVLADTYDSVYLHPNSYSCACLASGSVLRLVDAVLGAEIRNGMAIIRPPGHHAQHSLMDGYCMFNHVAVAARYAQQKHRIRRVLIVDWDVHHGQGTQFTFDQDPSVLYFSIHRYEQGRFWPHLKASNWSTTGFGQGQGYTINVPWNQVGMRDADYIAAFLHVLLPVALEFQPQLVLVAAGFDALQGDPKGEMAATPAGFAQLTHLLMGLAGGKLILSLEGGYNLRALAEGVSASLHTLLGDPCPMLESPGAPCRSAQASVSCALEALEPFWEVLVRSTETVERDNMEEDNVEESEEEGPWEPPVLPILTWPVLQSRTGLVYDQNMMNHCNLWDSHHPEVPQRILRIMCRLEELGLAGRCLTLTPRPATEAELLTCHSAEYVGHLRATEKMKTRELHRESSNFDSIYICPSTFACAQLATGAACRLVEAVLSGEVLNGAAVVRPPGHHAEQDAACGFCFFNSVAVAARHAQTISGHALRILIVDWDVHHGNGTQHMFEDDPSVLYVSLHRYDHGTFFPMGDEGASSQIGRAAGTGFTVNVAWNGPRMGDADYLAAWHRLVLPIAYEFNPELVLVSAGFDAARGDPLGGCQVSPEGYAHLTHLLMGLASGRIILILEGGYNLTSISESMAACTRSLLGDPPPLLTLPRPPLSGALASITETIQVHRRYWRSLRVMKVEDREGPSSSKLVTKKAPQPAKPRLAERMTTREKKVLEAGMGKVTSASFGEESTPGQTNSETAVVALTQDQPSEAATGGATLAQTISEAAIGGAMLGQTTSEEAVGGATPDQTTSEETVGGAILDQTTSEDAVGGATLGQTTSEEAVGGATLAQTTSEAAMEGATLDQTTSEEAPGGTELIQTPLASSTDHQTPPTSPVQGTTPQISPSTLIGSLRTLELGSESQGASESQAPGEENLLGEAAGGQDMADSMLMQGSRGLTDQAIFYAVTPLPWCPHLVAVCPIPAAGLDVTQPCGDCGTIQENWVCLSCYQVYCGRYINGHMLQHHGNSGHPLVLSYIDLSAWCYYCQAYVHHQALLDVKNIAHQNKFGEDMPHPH", "assay": "HDAC enzyme activity assay, HDAC6", "format": "biochemical"}, "[4]": {"target": "HDAC4 (Homo sapiens, UniProt P56524)", "sequence (P56524 655-1084 limits assumed)": "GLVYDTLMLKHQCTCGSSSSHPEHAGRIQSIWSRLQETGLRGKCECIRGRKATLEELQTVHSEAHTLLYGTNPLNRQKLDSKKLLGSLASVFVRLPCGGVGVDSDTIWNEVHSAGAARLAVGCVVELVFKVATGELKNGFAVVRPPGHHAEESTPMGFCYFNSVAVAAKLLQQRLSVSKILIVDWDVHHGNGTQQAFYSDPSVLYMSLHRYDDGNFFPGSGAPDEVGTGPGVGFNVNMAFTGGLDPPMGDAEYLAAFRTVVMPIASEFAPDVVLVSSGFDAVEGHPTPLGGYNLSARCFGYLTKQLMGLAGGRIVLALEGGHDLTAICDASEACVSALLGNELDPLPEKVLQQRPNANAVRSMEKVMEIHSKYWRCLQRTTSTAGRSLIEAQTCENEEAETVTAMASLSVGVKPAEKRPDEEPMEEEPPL", "assay": "HDAC enzyme activity assay, HDAC4", "format": "biochemical", "summary_of_the_method": "(§2)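 Enzymes were recombinant: HDAC8, and the codon-optimised human HDAC4 catalytic domain (pET14b). Serial inhibitor dilutions in 25 mM Tris-HCl, 75 mM KCl, 0.001% Pluronic F-127, pH 8.0 were pre-incubated with enzyme for 1 h at 30 °C. Reaction ran 60 min at 30 °C with 20 μM Boc-Lys(trifluoroacetyl)-AMC and was stopped with 1.7 μM SATFMK. Trypsin (0.4 mg/ml) released AMC; fluorescence read at Ex 350/Em 450 nm. Triplicate; IC50 from dose-response curves.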"}, "[5]": {"target": "T2, HDAC8 (Homo sapiens, UniProt Q9BY41)", "T2 sequence (Q9BY41 1-377)": "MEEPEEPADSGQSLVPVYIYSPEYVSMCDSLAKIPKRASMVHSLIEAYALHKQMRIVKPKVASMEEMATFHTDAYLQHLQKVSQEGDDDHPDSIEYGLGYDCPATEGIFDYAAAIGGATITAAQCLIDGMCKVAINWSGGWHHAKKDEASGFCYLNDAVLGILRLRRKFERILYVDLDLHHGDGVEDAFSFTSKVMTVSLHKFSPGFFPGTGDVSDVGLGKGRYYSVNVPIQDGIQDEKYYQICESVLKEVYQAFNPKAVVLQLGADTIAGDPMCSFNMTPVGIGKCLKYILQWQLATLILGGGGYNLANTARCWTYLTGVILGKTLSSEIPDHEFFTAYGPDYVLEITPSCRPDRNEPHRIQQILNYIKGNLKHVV", "assay": "HDAC enzyme activity assay, HDAC8", "format": "biochemical", "details": "for HDAC-8 relative enzyme activity: primary screening at 50 μM", "summary_of_the_method": "as §2"}, "[6]": {"tested_on": "CEM cells", "assay": "MTT cytotoxicity assay in CEM cells", "format": "cell-based", "details": "read-out: CEM- IC50, 48 h, Mean±SD, n=3", "summary_of_the_method": "as §1"}, "[7]": {"tested_on": "human colon cancer HT-29 cells", "details": "read-out: antiproliferative IC50, HT-29 cells; ref Bonnet et al., 2014; cited from earlier work"}, "[8]": {"tested_on": "human prostate cancer PC-3 cells", "details": "read-out: antiproliferative IC50, PC-3 cells; ref Bonnet et al., 2014; cited from earlier work"}, "[9]": {"tested_on": "murine leukemia P-388 cells", "details": "read-out: antiproliferative IC50, P-388 cells; ref Bonnet et al., 2014; cited from earlier work"}, "[10]": {"details": "read-out: HDAC1 IC50, Means ±SD, n=3"}, "[11]": {"details": "read-out: HDAC6 IC50, Means ±SD, n=3"}, "[12]": {"details": "read-out: HDAC4 IC50, Means ±SD, n=3"}, "[13]": {"details": "read-out: HDAC8 IC50, Means ±SD, n=3"}}, "note": "Read-outs that look alike come from different tables or passages of the source.", "data": [{"smiles": "O=C(CN1C(=O)SC(=Cc2ccccc2)C1=O)Nc1ccc(Cl)cc1C(F)(F)F", "note": "[Compound G13, 2-[5-Benzylidene-2,4-dioxothiazolidin-3-yl]-N-(4-chloro-2-trifluoromethylphenyl)acetamide]", "values": [{"measurement": "IC50", "setting": "[1]; Homo sapiens, K562, 48 h", "value": "41.7 ± 3.9", "unit": "µM"}, {"measurement": "IC50", "setting": "[2]", "value": "> 50", "unit": "µM"}, {"measurement": "IC50", "setting": "[3]", "value": 42, "unit": "µM"}, {"measurement": "IC50", "setting": "[4]", "value": "> 50", "unit": "µM"}, {"measurement": "IC50", "setting": "[5]", "value": "11 ± 1", "unit": "µM"}, {"measurement": "HDAC-8 relative enzyme activity", "setting": "[5]", "value": "< 50", "unit": "%"}]}, {"smiles": "Cc1ccc(C=C2SC(=O)N(CC(=O)Nc3ccc(Cl)cc3C(F)(F)F)C2=O)cc1C", "note": "[Compound G3, N-(4-Chloro-2-trifluoromethylphenyl)-2-[5-(3,4-dimethylbenzylidene)-2,4-dioxothiazolidin-3-yl] acetamide]", "values": [{"measurement": "IC50", "setting": "[1]; MTT, 48 h, Mean±SD, n=3", "value": "26.4 ± 3.07", "unit": "µM"}, {"measurement": "IC50", "setting": "[2]; [10]", "value": "> 50", "unit": "µM"}, {"measurement": "IC50", "setting": "[6]", "value": "25.9 ± 2.95", "unit": "µM"}, {"measurement": "IC50", "setting": "[3]; [11]", "value": "17 ± 2", "unit": "µM"}, {"measurement": "IC50", "setting": "[4]; [12]", "value": "> 50", "unit": "µM"}, {"measurement": "HDAC-8 relative enzyme activity", "setting": "[5]", "value": "< 50", "unit": "%"}, {"measurement": "IC50", "setting": "[5]; [13]", "value": "16 ± 2", "unit": "µM"}]}, {"smiles": "O=C(CN1C(=O)SC(=Cc2ccc(Br)cc2)C1=O)Nc1ccc(Cl)cc1C(F)(F)F", "note": "[Compound G1, 2-[5-(4-Bromobenzylidene)-2,4-dioxo-thiazolidin-3-yl]-N-(4-chloro-2-trifluromethylphenyl) acetamide]", "values": [{"measurement": "IC50", "setting": "[1]; MTT, 48 h, Mean±SD, n=3", "value": "24 ± 0.58", "unit": "µM"}, {"measurement": "IC50", "setting": "[2]; [10]", "value": "> 50", "unit": "µM"}, {"measurement": "IC50", "setting": "[6]", "value": "25.1 ± 1.84", "unit": "µM"}, {"measurement": "IC50", "setting": "[3]; [11]", "value": "16 ± 2", "unit": "µM"}, {"measurement": "IC50", "setting": "[4]; [12]", "value": "> 50", "unit": "µM"}, {"measurement": "HDAC-8 relative enzyme activity", "setting": "[5]", "value": "< 50", "unit": "%"}, {"measurement": "IC50", "setting": "[5]; [13]", "value": "20 ± 3", "unit": "µM"}]}, {"smiles": "Cc1ccc(C=C2SC(=O)N(CC(=O)Nc3ccc(Cl)cc3C(F)(F)F)C2=O)cc1", "note": "[Compound G11, N-(4-Chloro-2-trifluoromethylphenyl)-2-[5-(4-methylbenzylidene)-2,4-dioxothiazolidin-3-yl]acetamide]", "values": [{"measurement": "IC50", "setting": "[1]; Homo sapiens, K562, 48 h", "value": "34.6 ± 3.57", "unit": "µM"}, {"measurement": "IC50", "setting": "[2]", "value": "31 ± 1.1", "unit": "µM"}, {"measurement": "IC50", "setting": "[3]", "value": "14 ± 3", "unit": "µM"}, {"measurement": "IC50", "setting": "[4]", "value": "> 50", "unit": "µM"}, {"measurement": "IC50", "setting": "[5]", "value": "18 ± 2", "unit": "µM"}, {"measurement": "HDAC-8 relative enzyme activity", "setting": "[5]", "value": "< 50", "unit": "%"}]}, {"smiles": "O=C1C[C@@H]2/C(=C(O)\\C=C\\c3ccccc3)C(=O)C=C[C@@H]2O1", "note": "[(+)-Cryptocaryone]", "values": [{"measurement": "IC50", "setting": "[7]", "value": 0.32, "unit": "µM"}, {"measurement": "IC50", "setting": "[8]", "value": 1.6, "unit": "µM"}, {"measurement": "IC50", "setting": "[9]", "value": 0.04, "unit": "µM"}]}]}
